In PubChem BioAssay:
The source made the active and inactive calls.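 Rule for the calls, unless noted: active = viability at or under a set limit in both replicates, limit being median viability minus 3 SD (cut at about 48% in these data, passing the limit was not always enough); inconclusive = at or under the limit in just one replicate; inactive = at or above the limit in both replicates.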

Columns and labels:
[1] = reducers of endogenous Her2 protein level, primary screen, SKBR3 breast tumor cells, AlphaScreen, ATP viability (AID 461;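 active = Her2 level under about 52% in both replicate screens, with viability over 70% of control, limit read from the data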;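 for Her2 level: lower value means less Her2 protein in the cells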;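 for viability: percent of carrier control wells set as 100% viability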); details: 18-24 h, measured here: SKBR3 viability, ATP luminescence, at 10 µM
[2] = target: Receptor tyrosine-protein kinase erbB-2 (Homo sapiens) (UniProt P04626); assay: as above; details: 18-24 h, at 10 µM, stronger effect = lower value
[3] = SK-BR-3 cell growth inhibitors, pilot screen, 24 h, human (AID 572;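 active = viability at or below 10% of carrier control in both of two separate runs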;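 note: compound exposure lasted between 18 and 24 h rather than exactly 24 h; 100% = carrier-treated control wells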); details: SK-BR-3 viability, CellTiter-Glo luminescence, at 10 µM, stronger effect = lower value
[4] = HUVEC growth inhibition – cell-based, human, primary screen (AID 575;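 active = viability at or below 30% in both replicate assays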;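 note: 100% = median of untreated cell wells with 0.1% DMSO on each plate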); details: HUVEC proliferation, CellTiter-Glo luminescence, 72 h; at 10 µM; stronger effect = lower value
How it was run: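 Test system: HUVEC primary cells. Quantity: 1250 endothelial cells in each well. Dosing: single-point 10 µM, DMSO 0.1% final. Incubation: 72 h treatment at 37 °C. Measured by: CTG luminescence. Control set: DMSO cell controls and MePR drug controls. Plate: collagen-coated 384-well format.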

[5] = growth inhibitors of H69AR lung tumor, primary screen, human, duplicate replicates (AID 580); details: H69AR lung tumor cells viability, ATP luminescence, 72 h; at 10 µM; stronger effect = lower value;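 note: 100% = mean luminescence of untreated wells and 0% = no signal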
[6] = reversal of MRP1-mediated doxorubicin resistance, pilot screen, H69AR cells, doxorubicin co-treatment (AID 601;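 active = viability loss from added drug above about 55%, and viability with drug at most 40%, in both replicates, limit read from the data, passing the limit was not always enough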); details: CellTiter-Glo, 72 h, at 10 µM; for differential viability (reversal): stronger effect = higher value
[7] = 384-well plate pilot, post-Golgi transport modulator project, inhibition of yeast transport mutant growth (AID 636; in the data active = inhibition above about 31%); details: absorbance 615 nm, about 18 h, stronger effect = higher value
[8] = growth suppression of yeast trafficking mutant, preliminary HTS, modulators of trafficking downstream of Golgi apparatus project, 1536-format plate, OD 615 nm (AID 637; in the data active = inhibition above about 30%); details: yeast transport mutant growth, absorbance 615 nm, 18 h; stronger effect = higher value
[9] = H69AR cells + 2 uM doxorubicin, measured here: viability with 2 uM doxorubicin, stronger effect = lower value
[10] = H69AR cells, compound alone cytotoxicity

Receptor tyrosine-protein kinase erbB-2 (Homo sapiens), sequence (P04626 whole entry, looked up): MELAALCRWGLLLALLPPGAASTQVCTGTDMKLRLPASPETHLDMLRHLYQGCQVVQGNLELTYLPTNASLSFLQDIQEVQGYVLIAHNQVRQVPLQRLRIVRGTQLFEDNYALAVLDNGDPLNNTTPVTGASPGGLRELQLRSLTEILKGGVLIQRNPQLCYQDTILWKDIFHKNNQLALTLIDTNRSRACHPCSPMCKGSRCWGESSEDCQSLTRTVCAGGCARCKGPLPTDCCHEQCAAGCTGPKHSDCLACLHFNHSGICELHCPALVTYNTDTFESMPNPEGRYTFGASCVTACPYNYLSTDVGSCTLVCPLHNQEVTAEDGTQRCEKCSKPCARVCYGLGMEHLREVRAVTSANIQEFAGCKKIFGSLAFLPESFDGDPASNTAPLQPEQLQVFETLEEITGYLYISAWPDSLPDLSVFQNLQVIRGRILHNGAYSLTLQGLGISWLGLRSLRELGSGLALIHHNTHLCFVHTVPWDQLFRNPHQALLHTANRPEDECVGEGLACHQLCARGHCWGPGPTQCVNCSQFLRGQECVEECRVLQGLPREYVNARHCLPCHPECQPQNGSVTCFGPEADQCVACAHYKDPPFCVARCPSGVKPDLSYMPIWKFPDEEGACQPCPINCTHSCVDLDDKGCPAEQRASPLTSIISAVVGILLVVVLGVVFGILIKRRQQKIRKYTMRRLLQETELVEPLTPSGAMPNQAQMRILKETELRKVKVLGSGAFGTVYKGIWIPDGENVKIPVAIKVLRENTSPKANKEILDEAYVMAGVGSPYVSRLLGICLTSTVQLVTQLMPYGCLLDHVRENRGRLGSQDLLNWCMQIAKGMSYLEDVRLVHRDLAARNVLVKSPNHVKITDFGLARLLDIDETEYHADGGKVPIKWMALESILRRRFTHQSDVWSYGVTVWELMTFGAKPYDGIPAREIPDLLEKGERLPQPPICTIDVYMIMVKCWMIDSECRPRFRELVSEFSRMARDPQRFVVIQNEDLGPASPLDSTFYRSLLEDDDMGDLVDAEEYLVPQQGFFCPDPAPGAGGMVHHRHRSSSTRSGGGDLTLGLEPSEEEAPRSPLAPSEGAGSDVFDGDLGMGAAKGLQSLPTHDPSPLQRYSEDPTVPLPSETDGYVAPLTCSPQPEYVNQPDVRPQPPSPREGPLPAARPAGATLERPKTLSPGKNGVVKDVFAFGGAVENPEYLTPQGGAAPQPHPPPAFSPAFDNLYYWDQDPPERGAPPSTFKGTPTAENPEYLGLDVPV

| SMILES | viability [1] | Her2 level [2] | viability [3] | viability [4] | viability [5] | differential viability (reversal) ([6]; H69AR cells + 2 uM doxorubicin) | viability [6, 9] | viability [6, 10] | inhibition [7] | inhibition [8] |
| --- | --- | --- | --- | --- | --- | --- | --- | --- | --- | --- |
| CS(=O)(=O)N(CC(=O)O)c1cccc(Cl)c1 | 95% | 120% (inactive) | 95% (inactive) | 115% (inactive) | 95.7% (inactive) | -0.88% (inactive) | 96.6% | 95.7% | 2.11% (inactive) | 2.95% (inactive) |
| O=C(NCc1ccccc1)c1ccc(OC2CSC2)cc1 | 88% | 103% (inactive) | 88% (inactive) | 91.5% (inactive) | 112% (inactive) | 18.5% (inactive) | 93.6% | 112% | 2.34% (inactive) | -11% (inactive) |
| CCCC1(C(=O)OCC)NC(c2ccc(N(C)C)cc2)C2C(=O)N(c3ccccc3)C(=O)C21 (stereo not given) | 109% | 99% (inactive) | 109% (inactive) | 99.2% (inactive) | 97.2% (inactive) | 3.73% (inactive) | 93.5% | 97.2% | -7.11% (inactive) | -6.03% (inactive) |
| O=S(=O)(c1ccc2c(c1)nc1n2CCC1)N1CCOCC1 | 102% | 87% (inactive) | 102% (inactive) | 102% (inactive) | 98.9% (inactive) | 7.71% (inactive) | 91.2% | 98.9% | -0.26% (inactive) | -4.44% (inactive) |
| C=CCOc1nc(N(C)C)nc(N(C)C)n1 | 92.5% | 87% (inactive) | 92.5% (inactive) | 93.9% (inactive) | 98.2% (inactive) | 9.33% (inactive) | 88.8% | 98.2% | -4.67% (inactive) | 1.31% (inactive) |
| COc1ccccc1NC(=O)C1=C(C)Nc2nc(CCCO)nn2C1c1cccnc1 (stereo not given) | 132% | 94.5% (inactive) | 132% (inactive) | 95.7% (inactive) | 96.2% (inactive) | 11% (inactive) | 85.2% | 96.2% | -6.36% (inactive) | -3.81% (inactive) |
| Cc1ccc(S(=O)(=O)N2CCOCC2)cc1C(=O)Nc1ccccn1 | 87% | 83% (inactive) | 87% (inactive) | 110% (inactive) | 93.8% (inactive) | 7.62% (inactive) | 86.1% | 93.8% | -6.76% (inactive) | -3.17% (inactive) |
| O=C(CCNC(=O)Cn1ccc2ccccc2c1=O)NCCN1CCc2ccccc2C1 | 118% | 98% (inactive) | 118% (inactive) | 87.3% (inactive) | 91.8% (inactive) | 0.755% (inactive) | 91% | 91.8% | -7.63% (inactive) | -8.18% (inactive) |
| CC(=O)OCC1OC(c2ccccc2)C(OC(C)=O)C(OC(C)=O)C1OC(C)=O (stereo not given) | 90% | 94.5% (inactive) | 90% (inactive) | 108% (inactive) | 98.8% (inactive) | -1.94% (inactive) | 101% | 98.8% | -3.21% (inactive) | -3.83% (inactive) |
| CN(C)S(=O)(=O)NC(c1ccccc1)c1ccccc1 | 93% | 97% (inactive) | 93% (inactive) | 105% (inactive) | 105% (inactive) | 15.6% (inactive) | 88.9% | 105% | -8% (inactive) | -2.38% (inactive) |
| Cc1cc(Br)ccc1NC(=O)CNC(=O)CSc1n[nH]c(N)n1 | 110% | 89.5% (inactive) | 110% (inactive) | 99.3% (inactive) | 104% (inactive) | 16.3% (inactive) | 87.3% | 104% | -6.22% (inactive) | 8.41% (inactive) |
| COc1cccc(OC)c1C(=O)N1CCN(S(=O)(=O)c2ccccc2)CC1 | 79.5% | 82.5% (inactive) | 79.5% (inactive) | 82.9% (inactive) | 97.2% (inactive) | 15.2% (inactive) | 82.1% | 97.2% | -3.42% (inactive) | -2% (inactive) |
| COc1ccc(CCNC(=O)C2CC(=O)N(c3ccccc3)C2)cc1OC (stereo not given) | 124% | 99.5% (inactive) | 124% (inactive) | 89.7% (inactive) | 91.5% (inactive) | 1.51% (inactive) | 90% | 91.5% | -2.47% (inactive) | -1.8% (inactive) |
| O=C(NC1CCCCC1)c1ccc(S(=O)(=O)N2CCCCC2)cc1 | 80.5% | 108% (inactive) | 80.5% (inactive) | 86% (inactive) | 74.9% (inactive) | -29.9% (inactive) | 105% | 74.9% | 4.29% (inactive) | -11.4% (inactive) |
| CC(C)(C)OC(=O)NCCc1nnc(SCC(=O)c2ccc(Cl)cc2)o1 | 97.5% | 106% (inactive) | 97.5% (inactive) | 93.1% (inactive) | 105% (inactive) | 13% (inactive) | 92.4% | 105% | -0.78% (inactive) | -3.83% (inactive) |
| COC(=O)C1=C(C)NC(=O)C1(NC(=O)CN1CCCC1=O)C(F)(F)F (stereo not given) | 116% | 91% (inactive) | 116% (inactive) | 105% (inactive) | 101% (inactive) | 3.15% (inactive) | 98.3% | 101% | -4.34% (inactive) | -6.03% (inactive) |
| CC(NC(=O)C1CCCN(S(=O)(=O)c2cccs2)C1)c1ccccc1 (stereo not given) | 95% | 80.5% (inactive) | 95% (inactive) | 104% (inactive) | 89.7% (inactive) | 1.41% (inactive) | 88.2% | 89.7% | 1.03% (inactive) | 1.17% (inactive) |

| SMILES | viability [1] | Her2 level [2] | viability [3] | viability [4] | viability [5] | differential viability (reversal) ([6]; H69AR cells + 2 uM doxorubicin) | viability [6, 9] | viability [6, 10] | inhibition [7] | inhibition [8] |
| --- | --- | --- | --- | --- | --- | --- | --- | --- | --- | --- |
| CCOC(=O)c1cccnc1SCC(=O)NC(C)CC (stereo not given) | 92% | 93% (inactive) | 92% (inactive) | 96.7% (inactive) | 102% (inactive) | 9.73% (inactive) | 92.3% | 102% | 2.08% (inactive) | -3.61% (inactive) |
| c1ccc(Cn2nnnc2CN2CCN(c3ncccn3)CC2)cc1 | 99% | 97.5% (inactive) | 99% (inactive) | 92.1% (inactive) | 100% (inactive) | -0.765% (inactive) | 101% | 100% | -3.47% (inactive) | 0.98% (inactive) |
| COc1cc(Br)cc(CN2CCN(C/C=C/c3ccccc3)CC2)c1O | 81% | 93.5% (inactive) | 81% (inactive) | 79.5% (inactive) | 93.2% (inactive) | 7.21% (inactive) | 86% | 93.2% | 0.93% (inactive) | 11.3% (inactive) |
| Cc1noc(NS(=O)(=O)c2ccc(N3C(=O)c4ccccc4C3=O)cc2)c1C | 116% | 98% (inactive) | 116% (inactive) | 99.1% (inactive) | 107% (inactive) | 0.49% (inactive) | 106% | 107% | -3.47% (inactive) | 2.58% (inactive) |
| Cc1cc(=O)n2nc(-c3ccccc3)sc2n1 | 101% | 92.5% (inactive) | 101% (inactive) | 97.2% (inactive) | 92.3% (inactive) | 4.42% (inactive) | 87.8% | 92.3% | -3.73% (inactive) | 1.11% (inactive) |
| COc1cc(OC)c(NC(=O)c2ccco2)cc1Cl | 121% | 81.5% (inactive) | 121% (inactive) | 92.1% (inactive) | 84.7% (inactive) | -12.1% (inactive) | 96.9% | 84.7% | -3.95% (inactive) | 0% (inactive) |
| CCOC(=O)CNc1ccc2c(c1)OCO2 | 88% | 90% (inactive) | 88% (inactive) | 76.6% (inactive) | 98.7% (inactive) | 13.2% (inactive) | 85.6% | 98.7% | -5% (inactive) | -2.3% (inactive) |
| COc1ccccc1C1C(C(C)=O)=C(O)C(=O)N1CCc1ccccc1 (stereo not given) | 93.5% | 102% (inactive) | 93.5% (inactive) | 98.1% (inactive) | 104% (inactive) | 9.69% (inactive) | 94.5% | 104% | -5.07% (inactive) | 3.87% (inactive) |
| CCOC(=O)c1cc2c(=O)n3cccc(C)c3nc2n(CCc2ccccc2)c1=N | 82% | 72% (inactive) | 82% (inactive) | 75.9% (inactive) | 77.9% (inactive) | -1.89% (inactive) | 79.8% | 77.9% | -4.8% (inactive) | 5.9% (inactive) |
| CCCCN(C)C(=O)CS(=O)(=O)Cc1nc(-c2cccc(OC)c2)oc1C | 94% | 114% (inactive) | 94% (inactive) | 94.8% (inactive) | 99.9% (inactive) | 15.6% (inactive) | 84.2% | 99.9% | -4.4% (inactive) | 3.11% (inactive) |
| Cc1oc(-c2ccccc2F)nc1CS(=O)(=O)CC(=O)NCCCN1CCc2ccccc2C1 | 81.5% | 81.5% (inactive) | 81.5% (inactive) | 56.5% (inactive) | 79.9% (inactive) | -9.14% (inactive) | 89.1% | 79.9% | -1.6% (inactive) | -1.97% (inactive) |
| CCOC(=O)c1c(NCc2ccc3c(c2)OCO3)c2ccccc2[nH]c1=O | 100% | 69.5% (inactive) | 100% (inactive) | 100% (inactive) | 87.3% (inactive) | -5.86% (inactive) | 93.1% | 87.3% | -8.78% (inactive) | 1.33% (inactive) |
| Cc1cc(C)cc(OCCCC(=O)O)c1 | 114% | 97% (inactive) | 114% (inactive) | 67.9% (inactive) | 95.3% (inactive) | 3.5% (inactive) | 91.8% | 95.3% | -5.6% (inactive) | -0.16% (inactive) |
| Cc1nc(N2CCc3ccccc32)[nH]c(=O)c1CCC(C)C | 87.5% | 89% (inactive) | 87.5% (inactive) | 72.3% (inactive) | 79.1% (inactive) | 9.09% (inactive) | 70% | 79.1% | -2.99% (inactive) | 6.17% (inactive) |
| COc1ccc(OC)c(S(=O)(=O)NCCC2=CCCCC2)c1 | 77% | 87.5% (inactive) | 77% (inactive) | 106% (inactive) | 96.6% (inactive) | -5.82% (inactive) | 102% | 96.6% | -6.89% (inactive) | -3.77% (inactive) |
| O=C(CSc1nnc(C2CC2)n1Cc1ccccc1)c1ccc(S(=O)(=O)N2CCOCC2)cc1 | 120% | 92% (inactive) | 120% (inactive) | 95% (inactive) | 86.9% (inactive) | 12.5% (inactive) | 74.4% | 86.9% | -1.82% (inactive) | 6.72% (inactive) |
